Data from ChEMBL document CHEMBL1141187, “New potential anticancer agents based on the anthranilic acid scaffold: synthesis and evaluation of biological activity” (2005).

Columns and labels:
Type in all cases: functional
[1] = system: MCF7; assay: Antiproliferative activity against human breast cancer MCF7 cell line
How it was run: (§1)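 Part of the NCI ~60 human tumor cell line panel screen. Each compound was tested at five concentrations in 10-fold dilutions from 10^-4 to 10^-8 M. GI50 is read from dose-response curves as the molar concentration giving 50% inhibition of net cell growth, and is also reported as pGI50 (-log molar).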

[2] = system: SF-268; assay: Antiproliferative activity against human CNS SF268 cell line; how it was run: as §1
[3] = system: K562; assay: Antiproliferative activity against human leukemia K562 cell line; how it was run: as §1
[4] = system: SN12C; assay: Antiproliferative activity against human renal SN12C cell line; how it was run: as §1
[5] = system: UACC-62; assay: Antiproliferative activity against human melanoma UACC62 cell line; how it was run: as §1
[6] = system: NCI-H23; assay: Antiproliferative activity against human lung NCI-H23 cell line; how it was run: as §1
[7] = system: SW-620; assay: Antiproliferative activity against human colon SW620 cell line; how it was run: as §1

`O=C(Oc1ccccc1Cl)c1ccccc1Nc1cccc(C(F)(F)F)c1` was tested, and the GI50 [1] was 33.9 µM, the GI50 [2] was 20.4 µM and the GI50 [3] was 2.69 µM. For the same compound, the GI50 [4] was 23.4 µM, the GI50 [5] was 17 µM and the GI50 [6] was 20 µM. The GI50 [7] was 8.13 µM.
Compound `O=C(Oc1ccc(Cl)cc1)c1ccccc1Nc1ccnc(C(F)(F)F)c1` has a GI50 [1] of 3.72 µM, a GI50 [2] of 4.37 µM and a GI50 [3] of 3.63 µM. The GI50 [4] was 2.95 µM, the GI50 [5] was 2.63 µM and the GI50 [6] was 2.82 µM. For the same compound, the GI50 [7] was 6.61 µM.
With `O=C(Oc1ccc(Cl)cc1Cl)c1ccccc1Nc1ccnc(C(F)(F)F)c1` the GI50 [1] was 3.63 µM, the GI50 [2] was 3.09 µM and the GI50 [3] was 3.02 µM. The GI50 [4] was 3.02 µM, the GI50 [5] was 2.29 µM and the GI50 [6] was 3.55 µM. For the same compound, the GI50 [7] was 4.57 µM.
`O=C(Oc1cccnc1)c1ccccc1Nc1ccnc(C(F)(F)F)c1` gave a GI50 [1] of 0.0457 µM, a GI50 [2] of 0.331 µM and a GI50 [3] of 0.0427 µM. For the same compound, the GI50 [4] was 0.0708 µM, the GI50 [5] was 0.288 µM and the GI50 [6] was 0.0363 µM. It also gave a GI50 [7] of 0.0407 µM.
`O=C(Oc1cccnc1)c1cccnc1Nc1ccnc(C(F)(F)F)c1` showed a GI50 [1] of 2.69 µM, a GI50 [2] of 5.62 µM and a GI50 [3] of 5.13 µM. The GI50 [4] was 6.46 µM, the GI50 [5] was 5.75 µM and the GI50 [6] was 6.31 µM. It also gave a GI50 [7] of 5.5 µM.
`O=C(Oc1ccccc1Cl)c1cccnc1Nc1ccnc(C(F)(F)F)c1` gave a GI50 [1] of 3.63 µM, a GI50 [2] of 10 µM and a GI50 [3] of 4.57 µM. For the same compound, the GI50 [4] was 4.07 µM, the GI50 [5] was 6.17 µM and the GI50 [6] was 8.71 µM. For the same compound, the GI50 [7] was 3.72 µM.
`O=C(Oc1c(Cl)cc(Cl)cc1Cl)c1ccccc1Nc1ccnc(C(F)(F)F)c1` was tested, and the GI50 [1] was 4.68 µM, the GI50 [2] was 3.89 µM and the GI50 [3] was 2.4 µM. It also gave a GI50 [4] of 3.09 µM, a GI50 [5] of 1.74 µM and a GI50 [6] of 2.57 µM. For the same compound, the GI50 [7] was 4.57 µM.
In the case of `O=C(Oc1ccccc1Cl)c1ccccc1Nc1ccnc(C(F)(F)F)c1`, the GI50 [1] is reported as 0.282 µM, the GI50 [2] is reported as 2.24 µM and the GI50 [3] is reported as 0.0513 µM. For the same compound, the GI50 [4] was 0.331 µM, the GI50 [5] was 0.309 µM and the GI50 [6] was 0.257 µM. The GI50 [7] was 0.363 µM.
`O=C(Oc1cccc(Cl)c1)c1ccccc1Nc1ccnc(C(F)(F)F)c1` showed a GI50 [1] of 4.79 µM, a GI50 [2] of 3.02 µM and a GI50 [3] of 3.24 µM. The GI50 [4] was 2.95 µM, the GI50 [5] was 2.04 µM and the GI50 [6] was 2.4 µM. The GI50 [7] was 4.37 µM.
`COc1cccc(OC(=O)c2ccccc2Nc2ccnc(C(F)(F)F)c2)c1` showed a GI50 [1] of 7.24 µM, a GI50 [2] of 4.68 µM and a GI50 [3] of 0.741 µM. The GI50 [4] was 5.37 µM, the GI50 [5] was 3.09 µM and the GI50 [6] was 2.04 µM. For the same compound, the GI50 [7] was 4.07 µM.
